Variants at the floor of the assay were thinned out.

The labels stand for the following.
B1: tRNA (parent)
chain: GUUCCGUUGGCGUAAUGGUAACGCGUCUCCCUCCUAAGGAGAAGACUGCGGGUUCGAGUCCCGUACGGAACG

The variants in this series derive from B1. The experiment in a line: yeast fitness relative to wild type (ratio to wild type); higher = fitter; tRNA-Arg(CCU), competitive growth, 37 C, YPD. Summed up:
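Start and end populations of a pooled competition were compared by 100-nucleotide paired-end sequencing of gene amplicons. The Saccharomyces cerevisiae strains carried tRNA-Arg(CCU) gene variants at the native genomic locus, synthesised with a 3% per-site mutation rate at 69 sites, and competed in YPD at 37°C for 24 hours in six parallel replicates. Darwinian fitness relative to wild type was based on the change in genotype frequencies. Genotypes required ≥ 100 starting reads, and estimates < 0.5 were set to 0.5.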
Turning to GAUACGUUGGCGUAAUGGUAACGCGUCUCCCUCCUAAGGAGAAGAGUGCGGAUUCGAGUCCCGUACGGAUCG, the yeast fitness was ≤ 0.5.

In the case of GUUCCGUUGGCGUAAUGGUAACGCGUUUCCCUCCUAAGGAGAAGACUGCGCGUUCGAGCCCAGUACGGAACG, the yeast fitness was ≤ 0.5.

Consider GUCCGGUUGGCGUAAUGGUAACGCGUCUCCCUCCUAAGGAGAAGACUGCGGGUUCGAGUCUCGUACGGAACG, for which the yeast fitness was ≤ 0.5.

For GUUCCGUUGGCGUAAUGGUAGCGCGUCACUCUCCUAAGGAGAAGACUGCGGGUUCGAGUCCAGUACGGAACG, the yeast fitness worked out at 0.744.

In the case of GUUCCGUUGGCGUAAUGGUAACGCGUCUGCCUCCUAAGGAGGAGACUGCGGGUUCGAGUCCCGUACGGAACG, the yeast fitness was 0.694.

As to GUUCCGUUGGCGUAAAGGUAAAGCGUCUCCCUCCUAAGGAGAAGACUGCGGGUUCGAGUCCCGUAUGGAACG, the yeast fitness is 0.675.

For the variant GUUCCGUUGGCGUAAUGGUAACGCGUCUCCCUCCUAAGGAGAAGACUGCGGGUUCGAAUCCCGUACUGAACG, the yeast fitness is 0.804.

With GUUACGUUGGCGUAGUGGUAACGCGUCUCCCUCCUAAGGGGAAGACUGCGGGUUCGAGUCCCGAACGGAACG, the yeast fitness is ≤ 0.5.

As to GAUCCGUUGGCGUAAUGGUGACGCGUCUCCCUCCUAAGGAGAAGACUGCGGGUUCGAGUCCCGUACGGCACG, the yeast fitness stood at 0.688.

In the case of GUUCCGUUGGGGUAAUAGUAAUGCGUUUCCCUGCUAAGGAGAAGACUGCGGGUUCGAGUCCCGUACGGAACG, the yeast fitness is ≤ 0.5.

Consider GUUCCGAUGGCGUAAUGGUAACGCGUCUCCCUCCUAAGGAGAAGACUGCGGGUUCGAGUGCCGUACCGAACG, for which the yeast fitness is ≤ 0.5.

Take GUUCCGUUGGCGUAAUGGUAACGUGUCUCUCUCCUAAGGAGAAGACUGCGGGUUCGAGUCCCAUACGGAACG: the yeast fitness turned out to be 0.502.

As to GUUCCGUUGGCGAAAUGGUAACGCGGCUCGCUCCUAAGGAGAAGACUGGGGGUUCGAGUCCCGUACGGAACG, the yeast fitness was 0.501.

Consider GUUCUGUUGGCGUAUUGGUAACGCGUCUUCUUCUUAAGGAGAAGACUCCGGGUUCGAGUCCCGUACGAAACG, for which the yeast fitness was ≤ 0.5.

For GUUCCGUUGGGGUAAUGGUGACGUGUCCCCCUCCUAAGGAGAAGACUGCGGGUUCGAGUCCCGUACGGAACG, the yeast fitness was ≤ 0.5.

As to GUUCCGCUGCCGUAAUGGUAACGCGUCUCCCUCCUAAGGAGAAGACUGCGGGUUCGAGUCGUGUACGGAACG, the yeast fitness is ≤ 0.5.

Take GCUCCGUUGGCGUAAUGGUAACACGUCUCCGUCCUAAGGAGAAGACUGCGGGUUCGAAUCCCGUACGGAACG: the yeast fitness is ≤ 0.5.

Regarding GUUCCGUUGGCGUAAUGGUAACGCAUCUACCUCCUAAGGAGACGACUGCGGGUUCGCGUCCCGUACGGAACG, the yeast fitness is ≤ 0.5.

Consider GUUCCGUUGGCGUAAUGGUAACGCGUCUCUCGCCUGUGGAGAAGACAGCGGGUUCGAGUCCCGUACGGAACG, for which the yeast fitness amounted to 0.559.

Consider GAUCCGUUGGCGUAAUGGUAACGCGUCUCCCUUCUAAGGAGAAGACUGCGGGUUCGAGUCCCGUACGGAACG, for which the yeast fitness came to 0.636.

Regarding GUUCCGUUGGCGUAAUGGUAACGCGUCUCCCUGCUAAGGAGGAAACUGCGGGUUCGAGUCCCGCACGGAACG, the yeast fitness is ≤ 0.5.

Regarding GUUCCGUUGGCGUAAUGGUCACGCGUCUCCCUCCUAAGGAGAAGACUGCAGGUUCGAGUCCCGUACGGAACG, the yeast fitness is 0.861.

Turning to GUUCCGUUGGCAUAAUGGUAACGCGUCUCCCUCCUAAAGAGAAGACUGCGGGUUCGAGUCCCGUACGGAACG, the yeast fitness was 0.728.

Regarding GUUCCGUUGGCGUAAUGGUAUCGCGUCUCCCUCCUAAGGAGAAGACUGAGGGUUCGAGUCCCGUACGGAACG, the yeast fitness was ≤ 0.5.

As to GUUCCGUUGGCGUAAUGGUAACGCGUCUACCUCCUAAGGAGAAGACUCCGGGUUCGAGUCCCGUACGGAGCG, the yeast fitness is 0.54.

Turning to GUUCCGUUGGCGUUAUAGUAACGCGUCUCCCUCCUAAGGAGAAGACUGCGGGUUCGAGCCUCGUACGGAACG, the yeast fitness came out at 0.653.

As to GUUCCGUUGGCGUAGUGGUAACGCGUCUACCUCCUAAGGAGAAGACUGCGGGUUCGCGUCCCGUACGGAACG, the yeast fitness is ≤ 0.5.

Regarding GUUCCGUUGGCGUAAUGGUAACGGGUCUCCCUCCUAAGGAGAAGACUGCGGGUUCGAAUCCCGUACGGAACG, the yeast fitness was found to be 0.675.

Turning to GUUACGUUGGCGUAAUGGUAACGCGUCUCGCUCCUAAGGAGAAGACCGGGGGUUCGAGUCCCGUACGGAACG, the yeast fitness was ≤ 0.5.

GUUCCGUUAGCGUAAUGGUAACGCGUCUCGCUCCUAAGGAGACGACUGCGGGUUCGAGUCCCGUACGGAACG: the yeast fitness was ≤ 0.5.

As for GUUCCGUUGGCGUAAUGGUAACGCGUCUCCCUCCUAAGGAGAAGACUGCGGGUUUGAGUCCCAUAGGGAACG, the yeast fitness is ≤ 0.5.

Turning to GUUCCGUUGGGGUAAUGGUAACGCGUCUCCCUCCUAAGGAGAAGACUGCGGGUUCGAGUCCCGCACGGAACG, the yeast fitness was 0.567.

For GUUCCGUUGGCGUAAUGGUAUAGCGUCUCCCUCCUAACGAGAAGUCUGCGGGUUCGAGUCCCGUACGGAACG, the yeast fitness is ≤ 0.5.

GUUCCGUUGGCGUAAUGGUAACGCGUCUCCCUCCUAACGAGAAGACUGCGGGUUCGAAUCCCGUACGGAACG: the yeast fitness amounted to 0.756.

For GUUUCGUUGGCGUAAUGGUAACGCGUCUCCCUCCUAAGGAGAAGACUGCGGGUUCGAGUCCCGUACGGCACG, the yeast fitness came out at 1.02.

Turning to GUUCCAUUGGCGUAAUGGUAACGCGUCUCCCUCCUAAGGGAGAGACUGCGGGUUCGAGUCCCGUACGGAACG, the yeast fitness is ≤ 0.5.

With GCUCCGUUGGCGUAAUGGUAACGCGUCUCCCUCCUAAGGAGAAGGCUGCGGGUUCGAGUCCCGUACGGAACG, the yeast fitness was determined as 0.883.
